How the values were obtained:
[1] = Population PK / non-compartmental analysis of plasma Rimeporide in DMD boys; type: in vivo, human; conditions: for half-life: male, human, plasma, po
How it was run: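 Sparse plasma sampling: Day 1 pre-dose, 0.5–1, 1–2, 2.5–3.5 and ~6 h post-dose; Day 28 at 0.5–1 and ~6 h. Drug was quantified by a validated LC–MS/MS method. A 3-compartment population model with absorption and first-order elimination was fitted in NONMEM, pooled with healthy-volunteer and heart-failure data.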

[2] = test system: MB (Myoglobin); experiment: Circulating biomarker, baseline vs 4-week treatment; type: in vivo, human; conditions: 20 DMD patients, OLink, p-value 0.0036, FDR 0.79
[3] = test system: Golden Retriever muscular dystrophy (GRMD) dogs; conditions: treatment in a preventing setting; cited from earlier work
[4] = test system: SCGB3A2; experiment: Circulating biomarker, baseline vs 4-week treatment; type: in vivo, human; conditions: 20 DMD patients, OLink, p-value 1.3e-5, FDR 0.001
[5] = test system: UMX 101 hamsters; conditions: lifelong preventive treatment; cited from earlier work
[6] = test system: skeletal muscle; experiment: NMRI of skeletal muscle; type: in vivo, human; conditions: dose escalation, 4-week treatment
How it was run: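 NMRI of both lower limbs was acquired locally at baseline and week 4 of oral treatment (50–300 mg TID, 4 ascending-dose cohorts). Indices were water T2 and fat fraction in skeletal muscle. Descriptive statistics were produced per cohort.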

[7] = test system: TR (Transferrin receptor); experiment: Circulating biomarker, baseline vs 4-week treatment; type: in vivo, human; conditions: 20 DMD patients, OLink, p-value 3.0e-6, FDR 0.0004
[8] = test system: sodium-proton exchanger isoform 1 (NHE-1); conditions: cited from earlier work
[9] = test system: CK T (Creatine Kinase total); experiment: Circulating biomarker, baseline vs 4-week treatment; type: in vivo, human; conditions: 20 DMD patients, Electrophoresis, p-value 0.0007, FDR 0.24

[H]/N=C(\N)NC(=O)c1cc(S(C)(=O)=O)c(S(C)(=O)=O)cc1C [Rimeporide]
TAT (time above 500 ng/ml over 24 h) ([1]; Cohort 1, 150 to 225 mg daily oral, Day 1, mean, N 5): 6.6 h
TAT (time above 500 ng/ml over 24 h) ([1]; Cohort 1, 150 to 225 mg daily oral, Day 28, mean, N 4): 8.4 h
TAT (time above 500 ng/ml over 24 h) ([1]; Cohort 2, 300 to 450 mg daily oral, Day 1, mean, N 5): 17 h
TAT (time above 500 ng/ml over 24 h) ([1]; Cohort 2, 300 to 450 mg daily oral, Day 28, mean, N 5): 15 h
TAT (time above 500 ng/ml over 24 h) ([1]; Cohort 3, 450 to 600 mg daily oral, Day 1, mean, N 5): 18 h
TAT (time above 500 ng/ml over 24 h) ([1]; Cohort 3, 450 to 600 mg daily oral, Day 28, mean, N 5): 16 h
TAT (time above 500 ng/ml over 24 h) ([1]; Cohort 4, 600 to 900 mg daily oral, Day 1, mean, N 5): 19.0 h
TAT (time above 500 ng/ml over 24 h) ([1]; Cohort 4, 600 to 900 mg daily oral, Day 28, mean, N 5): 18 h
dose linearity of PK ([1]; DMD patients): dose linear
accumulation with time ([1]; DMD patients, repeated dosing 4 weeks): no sign of any accumulation
effect of fed condition on AUC24 ([1]; fed condition): no impact
effect of fed condition on Cmax ([1]; fed condition): decrease
exposure in children compared to healthy adults ([1]; in vivo): slightly higher exposure than in adults
half-life ([1]; T1/2, Cohort 3, 450 to 600 mg daily oral, Day 1, mean, N 5): 3.9 h
half-life ([1]; T1/2, Cohort 3, 450 to 600 mg daily oral, Day 28, mean, N 5): 3.76 h
half-life ([1]; T1/2, Cohort 4, 600 to 900 mg daily oral, Day 1, mean, N 5): 3.9 h
half-life ([1]; T1/2, Cohort 4, 600 to 900 mg daily oral, Day 28, mean, N 5): 3.75 h
time post dose at which Cmax occurred ([1]; oral immediate release capsules, Days 1 and 28): 1 to 2 h
MB: Term (TRT, linear mixed effect model, Day 28 vs Day 0) [2]: −0.6763
cardioprotection [3]: confirmed the cardioprotective role
SCGB3A2: Term (TRT, linear mixed effect model, Day 28 vs Day 0) [4]: −0.5466
mortality [5]: dramatic reduction in mortality
NMRI indices in skeletal muscle [6]: No notable change
TR: Term (TRT, linear mixed effect model, Day 28 vs Day 0) [7]: 0.5252
NHE-1 inhibition [8]: potent and selective inhibitor
CK T: Term (TRT, linear mixed effect model, Day 28 vs Day 0) [9]: −0.3851

— publication PMC7482441 (Pharmacological Research, 2020)
